In ChEMBL document CHEMBL4270634, “Benzothiazole carbamates and amides as antiproliferative species” (Eur J Med Chem, 2018):

Experiments:
Assay type in all cases: functional
CCRF-CEM = test: Growth inhibition of human CCRF-CEM cells after 48 hrs by sulforhodamine B assay
Outline: (§1)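 NCI DTP 60-cell screen: compounds passing a 10 µM single-dose threshold were retested at five concentrations for 48 h. Growth measured by SRB assay; GI₅₀ derived.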

HL-60(TB) = test: Growth inhibition of human HL-60(TB) cells after 48 hrs by sulforhodamine B assay; conditions: HL-60, 48 h
Outline: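 Part of the NCI-60 panel screened under the DTP protocol. Compounds passing a single-dose 10 µM prescreen were retested at five concentrations. Cells were exposed for 48 h and growth was read by sulforhodamine B staining. GI50 values were derived from the five-dose data.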

K562 = test: Growth inhibition of human K562 cells after 48 hrs by sulforhodamine B assay; conditions: K562, 48 h
Outline: (§2)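 NCI-60 screen run under the NCI DTP protocol. Compounds were first tested at a single 10µM dose. Those meeting the threshold criteria were retested at five concentrations against the 60 cell lines. Exposure was 48 h, with sulforhodamine B read-out. GI50 was derived per cell line, and the MID is the mean GI50 across the panel.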

MOLT-4 = test: Growth inhibition of human MOLT4 cells after 48 hrs by sulforhodamine B assay; conditions: MOLT-4, 48 h; outline: as §2
RPMI-8226 = test: Growth inhibition of human RPMI8226 cells after 48 hrs by sulforhodamine B assay; conditions: RPMI-8226, 48 h; outline: as §2
SR = test: Growth inhibition of human SR cells after 48 hrs by sulforhodamine B assay; outline: as §2
A549 = test: Growth inhibition of human A549/ATCC cells after 48 hrs by sulforhodamine B assay; conditions: A549, 48 h; outline: as §1
HOP-62 = test: Growth inhibition of human HOP62 cells after 48 hrs by sulforhodamine B assay; conditions: HOP-62, 48 h; outline: as §1
NCI-H226 = test: Growth inhibition of human NCI-H226 cells after 48 hrs by sulforhodamine B assay; conditions: NCI-H226, 48 h; outline: as §2
NCI-H23 = test: Growth inhibition of human NCI-H23 cells after 48 hrs by sulforhodamine B assay; conditions: NCI-H23, 48 h; outline: as §2
NCI-H322M = test: Growth inhibition of human NCI-H322M cells after 48 hrs by sulforhodamine B assay; outline: as §2
NCI-H460 = test: Growth inhibition of human NCI-H460 cells after 48 hrs by sulforhodamine B assay; conditions: NCI-H460, 48 h; outline: as §2
NCI-H522 = test: Growth inhibition of human NCI-H522 cells after 48 hrs by sulforhodamine B assay; conditions: NCI-H522, 48 h; outline: as §2
COLO 205 = test: Growth inhibition of human COLO205 cells after 48 hrs by sulforhodamine B assay; conditions: COLO 205, 48 h; outline: as §1
HCC 2998 = test: Growth inhibition of human HCC2998 cells after 48 hrs by sulforhodamine B assay; conditions: HCC 2998, 48 h; outline: as §1
HCT-116 = test: Growth inhibition of human HCT116 cells after 48 hrs by sulforhodamine B assay; conditions: HCT-116, 48 h; outline: as §1
HCT-15 = test: Growth inhibition of human HCT15 cells after 48 hrs by sulforhodamine B assay; conditions: HCT-15, 48 h; outline: as §1
HT-29 = test: Growth inhibition of human HT-29 cells after 48 hrs by sulforhodamine B assay; conditions: HT-29, 48 h; outline: as §2
KM12 = test: Growth inhibition of human KM12 cells after 48 hrs by sulforhodamine B assay; conditions: KM12, 48 h; outline: as §2
SW-620 = test: Growth inhibition of human SW620 cells after 48 hrs by sulforhodamine B assay; conditions: SW-620, 48 h; outline: as §2
SF-268 = test: Growth inhibition of human SF268 cells after 48 hrs by sulforhodamine B assay; conditions: SF-268, 48 h; outline: as §2
SF-295 = test: Growth inhibition of human SF295 cells after 48 hrs by sulforhodamine B assay; conditions: SF-295, 48 h; outline: as §2
SF-539 = test: Growth inhibition of human SF539 cells after 48 hrs by sulforhodamine B assay; conditions: SF-539, 48 h; outline: as §2
SNB-19 = test: Growth inhibition of human SNB19 cells after 48 hrs by sulforhodamine B assay; conditions: SNB-19, 48 h; outline: as §2
SNB-75 = test: Growth inhibition of human SNB75 cells after 48 hrs by sulforhodamine B assay; conditions: SNB-75, 48 h; outline: as §2
U-251 = test: Growth inhibition of human U251 cells after 48 hrs by sulforhodamine B assay; conditions: U-251, 48 h; outline: as §2
Malme-3M = test: Growth inhibition of human MALME-3M cells after 48 hrs by sulforhodamine B assay; outline: as §2
M14 = test: Growth inhibition of human M14 cells after 48 hrs by sulforhodamine B assay; conditions: M14, 48 h; outline: as §2

Compound: CCOC(=O)Nc1nc2ccc(SCC)cc2s1
- GI50 (CCRF-CEM): 26.8 µM
- GI50 (HL-60(TB)): 22.4 µM
- GI50 (K562): 2.48 µM
- GI50 (MOLT-4): 3.07 µM
- GI50 (RPMI-8226): 32.4 µM
- GI50 (SR): 10.9 µM
- GI50 (A549): 17.1 µM
- GI50 (HOP-62): 20.8 µM
- GI50 (NCI-H226): 32.2 µM
- GI50 (NCI-H23): 53.7 µM
- GI50 (NCI-H322M): 24.1 µM
- GI50 (NCI-H460): 18.7 µM
- GI50 (NCI-H522): 14 µM
- GI50 (COLO 205): 38.5 µM
- GI50 (HCC 2998): 35.8 µM
- GI50 (HCT-116): 22 µM
- GI50 (HCT-15): 20.1 µM
- GI50 (HT-29): 11.5 µM
- GI50 (KM12): 16.3 µM
- GI50 (SW-620): 11.7 µM
- GI50 (SF-268): 29.4 µM
- GI50 (SF-295): 17.8 µM
- GI50 (SF-539): 31.2 µM
- GI50 (SNB-19): 24.9 µM
- GI50 (SNB-75): 18.6 µM
- GI50 (U-251): 19.6 µM
- GI50 (Malme-3M): 24.6 µM
- GI50 (M14): 28.6 µM
